Granule exo inh: blocks lytic granule exocytosis; actives 0.66% (n = 360,000); inhibition, % at 10 µM; TALL-104 LAMP-1 surface exposure, flow cytometry; cells stimulated with thapsigargin and PMA; AID 651702;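 active = inhibition above about 55%, limit read from the data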
Tb MetRS inh: blocks T. brucei methionyl-tRNA synthetase activity; purified T. brucei MetRS, ATP depletion, Kinase-Glo luminescence; inhibition, % at 11.9 µM; actives 0.4% (n = 360,000); AID 624268;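 active = inhibition above a per-plate cutoff of the control wells' mean inhibition plus 3 SD, cut at about 5.5% in these data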;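 note: 0% = DMSO wells median and 100% = median of wells with control inhibitor compound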
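Test system – parasite MetRS enzyme · Reagent – substrates ATP, L-methionine and bulk Escherichia coli tRNA · Doses – 11.9 µM compound single dose, 0.9% DMSO · Times – 15 min enzyme-compound preincubation, 2 h reaction, 10 min detection, 25 °C · Signal – Kinase-Glo luminescence, ATP depletion format · Controls – DMSO-only wells as low control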
ABCB6 inh MLPCN: inhibitors of human ABC transporter ABCB6; Q9NP58; K562-ABCB6 porphyrin accumulation, flow cytometry, 1 h; active compounds read low; fluorescence ratio to DMSO, % at 10 µM; actives 0.19% (n = 360,000);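 active = fluorescence ratio to DMSO below 75%, the collection mean minus 3 SD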;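 note: signal is porphyrin accumulated inside mitochondria; 100% equals median channel fluorescence of DMSO control wells; lower ratio means ABCB6 inhibition with less porphyrin fluorescence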
MC4R barr agon: agonists of human melanocortin 4 receptor (MC4R) beta-arrestin; U2OS MC4R beta-arrestin complementation, luminescence; percent of melanotan II response, DMSO zero; activation, % at 8.9 µM; AID 540308; actives 0.98% (n = 360,000); P32245;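 active = activation above a per-plate cutoff, the mean activation of sample wells on that plate plus 3 SD, cut at about 8% in these data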
Target sequence (P32245 whole entry, looked up): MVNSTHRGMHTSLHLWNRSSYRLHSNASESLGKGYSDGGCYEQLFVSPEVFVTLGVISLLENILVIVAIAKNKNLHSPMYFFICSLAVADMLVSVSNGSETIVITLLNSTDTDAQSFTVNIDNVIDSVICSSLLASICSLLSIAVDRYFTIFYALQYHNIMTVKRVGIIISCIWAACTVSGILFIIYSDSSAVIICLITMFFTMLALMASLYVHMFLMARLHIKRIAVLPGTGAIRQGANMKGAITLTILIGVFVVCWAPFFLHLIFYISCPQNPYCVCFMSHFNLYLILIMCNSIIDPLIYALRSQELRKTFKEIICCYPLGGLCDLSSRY
hiPSC survival: enhancers of human iPSC single-cell survival; hiPSC single-cell survival, ATPlite luminescence; 100% = ROCK inhibitor wells, 0% = DMSO; survival enhancement, % at 20 µM; actives 0.044% (n = 360,000); AID 602274; in the data active = survival enhancement above about 18%;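 note: cells exposed to compounds for 16 hours before the ATP read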
MC4R antagonist: blocks human MC4R cAMP signaling; inhibition, % at 6.5 µM; AID 540295; actives 0.48% (n = 360,000); MC4R-expressing cells, MTII-stimulated cAMP, LANCE TR-FRET;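 active = inhibition above its plate's cutoff, the mean of tested wells on that plate plus 3 SD, cut at about 29% in these data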;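 note: 0% = Melanotan II alone and 100% = Melanotan II plus saturating MCL0020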
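Material – human MC4R-expressing U2OS cells · Repeats – no replicates · Detection – TR-FRET with Eu-cAMP and labeled anti-cAMP, 671 nm · Times – compound 30 min, challenge 1 h, detection 1 h · Compound – single nominal compound dose of 6.5 µM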
MC4R barr ag: human MC4R beta-arrestin agonism confirmation. activation, % at 8.9 µM. shares compounds with MC4R barr agon. U2OS MC4R beta-arrestin recruitment, luminescence; scaled DMSO 0%, Melanotan II 100%. actives 31% (n = 2,400);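 active = mean activation across replicates above the hit cutoff set in the earlier primary screen, cut at about 8% in these data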
MOR-DOR barr ag: activates mu-delta opioid heterodimer, MC4R agonist counter-screen | shares compounds with MC4R barr agon | activation, % at 9.2 µM | U2OS PathHunter beta-arrestin, beta-gal luminescence; percent of deltorphin B response, DMSO zero | actives 5.8% (n = 2,400) | AID 602194;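 active = mean activation across replicates exceeds the hit threshold derived in the earlier primary screen, cut at about 18% in these data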;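 note: 100% = deltorphin B at 0.9 µM final and 0% = DMSO alone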
ABCB6 blocker 1: blocks the human ABCB6 transporter | AID 602430 | K562-ABCB6 porphyrin accumulation, flow cytometry, 1 h; active compounds read low | 700 tested, under 10 active | ratio response (% of DMSO), % at 10 µM | shares compounds with ABCB6 inh MLPCN;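 active = repeat-averaged ratio response below 75% of DMSO, the collection mean minus 3 SD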;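 note: median porphyrin fluorescence at 575 nm with 488 nm excitation from mitochondria; lower ratio means less porphyrin signal so ABCB6 inhibition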
Granule exo CP1: blocks lytic granule exocytosis; shares compounds with Granule exo inh; TALL-104 cells, LAMP-1 externalization, flow cytometry; stimulated with PMA plus thapsigargin; inhibition, % at 10 µM; actives 11% (n = 1,500); AID 651954; in the data active = inhibition above about 60%;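 note: 0% = stimulated vehicle wells and 100% = unstimulated wells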
* hit, by the source's call; x = no result given. Most compounds without a hit are left out; they make up all but 2.6% or so of the library.

SMILES | Granule exo inh | Tb MetRS inh | ABCB6 inh MLPCN | MC4R barr agon | hiPSC survival | MC4R antagonist | ABCB6 blocker 1 | others
c1ccc(OCCNc2ccn3nc(-c4ccc(OCCN5CCOCC5)cc4)cc3n2)cc1 | -9 | 0 | 74* | -1 | 4 | 13 | 100
COc1ccc(C(CCNCc2ccc(OC(C)C)cc2)C(C)C)cc1 (centres undefined) | 78* | -1 | 96 | 15* | -1 | 5 | x | MC4R barr ag=8;MOR-DOR barr ag=12;Granule exo CP1=7
O=C(OCc1nc2ccccc2s1)c1ccc(Br)o1 | 1 | -1 | 101 | -1 | 0 | 3 | x
CCOC(=O)C1CCN(S(=O)(=O)c2cc(Cl)c(C)cc2OC)CC1 | -1 | -1 | 92 | 1 | -2 | 0 | 98
Clc1ccc(CN2CCc3c([nH]c4ccccc34)C2)cc1Cl | 58* | 1 | 97 | 15* | -1 | 8 | x | MC4R barr ag=45*;MOR-DOR barr ag=23*;Granule exo CP1=-4
CCOC(=O)C1CCN(S(=O)(=O)c2ccc(NC(=O)OC)cc2)CC1 | -2 | -1 | 109 | 1 | 2 | 0 | 98
COc1ccc(OC)c(-n2c(=O)c3ccccc3c3ccccc3c2=O)c1 | 4 | 0 | 100 | -2 | -2 | 28 | x
N#Cc1nn(-c2ccccc2)nc1N1CCCCC1 | -2 | -2 | 69* | 3 | -1 | -10 | 95
O=S(=O)(c1ccc2nc(-c3ccccc3)[nH]c2c1)N1CCN(c2cccc(Cl)c2)CC1 | -4 | 1 | 58* | 15* | 0 | 5 | 101 | MC4R barr ag=5;MOR-DOR barr ag=8
O=C(Nc1cc(Cl)ccc1O)C1CC(c2c(F)cccc2Cl)=NO1 (centres undefined) | 14 | 1 | 111 | 0 | 0 | 14 | x
COc1ccc(OC)c(/C=N/NC(=O)c2[nH]nc3c2CCc2ccccc2-3)c1 | 13 | -2 | 102 | 0 | 0 | 4 | x
CCc1ccc(CNC(=O)C2CCCN(c3nnc(C)c4c(C)n(-c5ccccc5)nc34)C2)cc1 (centres undefined) | 58* | 0 | 99 | 19* | 1 | 13 | x | MC4R barr ag=2;MOR-DOR barr ag=3;Granule exo CP1=87*
c1ccc(-c2csc3ncnc(NCc4ccccn4)c23)cc1 | 23 | -1 | 109 | 11* | 0 | -14 | x | MC4R barr ag=4;MOR-DOR barr ag=3
O=C(NCC1CCCN1S(=O)(=O)c1cccs1)c1cccc(Cl)c1 (centres undefined) | 4 | 0 | 98 | 0 | 0 | -2 | x
C[C@H]1CN([C@@H](C)CO)C(=O)CCCn2cc(nn2)CO[C@@H]1CN(C)S(=O)(=O)c1ccc(Oc2ccccc2)nc1 | 1 | 1 | 102 | 1 | 3 | -2 | x
CC(C)(C)c1cc(C(=O)Nc2ccc(F)cc2)n(Cc2ccc(F)cc2)n1 | 67* | 0 | 96 | 9.6* | -1 | 4 | x | MC4R barr ag=5;MOR-DOR barr ag=11;Granule exo CP1=3
CCN(C(=O)COC(=O)Cc1c[nH]c2ccccc12)C1CCS(=O)(=O)C1 (centres undefined) | -1 | 0 | 101 | 0 | 0 | 5 | x
CCCOc1ccc(C(CC(=O)O)NC(=O)c2ccc3c(c2)OCO3)cc1 (centres undefined) | 1 | 0 | 57* | -1 | -1 | 6 | 101
Cc1cc(N)n(-c2cc(C)c3ccccc3n2)n1 | 1 | -1 | 96 | -1 | -3 | 8 | x
COc1ccc(F)cc1-c1cc(NC(C)=O)c2ncc(-c3cccc(C(F)(F)F)c3)n2c1 | 58* | 0 | 94 | 19* | -1 | 9 | x | MC4R barr ag=15*;MOR-DOR barr ag=3;Granule exo CP1=43
Cc1cccc(NC(=O)NCC(c2ccc(F)cc2)N2CCN(C)CC2)c1 (centres undefined) | 10 | 1 | 94 | 0 | 0 | 1 | x
O=C(COC(=O)CCCC1=NS(=O)(=O)c2ccccc2N1)Nc1ccccc1 | 10 | 0 | 98 | -1 | 0 | 16 | 99
COc1ccc(C2SCC(=O)N2c2ccc(F)cc2)cc1 (centres undefined) | 10 | 0 | 94 | -2 | 0 | 1 | x
CCc1nnc(NS(=O)(=O)c2ccc(NS(=O)(=O)c3ccccc3[N+](=O)[O-])cc2)s1 | -5 | 0 | 94 | -2 | 0 | 3 | x
CC1=C(SCc2ccccc2)C(=O)c2ccccc2C1=O | 1 | 0 | 115 | -2 | -1 | 8 | x
SMILES | Granule exo inh | Tb MetRS inh | ABCB6 inh MLPCN | MC4R barr agon | hiPSC survival | MC4R antagonist | ABCB6 blocker 1 | others
O=C(c1ccccc1)N1CCC(c2nc3c(nnn3Cc3ccccc3Cl)c(=O)[nH]2)CC1 | -8 | 0 | 98 | -2 | -1 | 3 | 102
Cc1ccc(F)c(S(=O)(=O)NC(=O)C2(C)CCN2C(=O)Cc2cccc3ccccc23)c1 (centres undefined) | 2 | 0 | 85 | 2 | -2 | 1 | 97
Cc1cc(C)nc(NS(=O)(=O)c2ccc(CC(C)C)cc2)c1 | 4 | 0 | 94 | 1 | 0 | -1 | x
Clc1ccc(/C=C\c2nccc3c2[nH]c2ccccc23)cc1 | 88* | 1 | 103 | 14* | 4 | 8 | x | MC4R barr ag=4;MOR-DOR barr ag=11;Granule exo CP1=4
COc1cc(C=O)ccc1OCC(=O)N1CCCC1 | -1 | 0 | 104 | 2 | 0 | 1 | x
CCOC(=O)c1c(CSc2ccc(CC)cc2)oc2ccc(O)c(CN(C)C)c12 | 80* | -1 | 91 | 20* | 0 | 2 | x | MC4R barr ag=15*;MOR-DOR barr ag=12;Granule exo CP1=43
CCOC(=O)C1=C(c2ccccc2)Nc2c(c(=O)n(C)c(=O)n2C)C1c1ccc(O)c(OC)c1 (centres undefined) | 0 | -1 | 99 | 0 | -1 | 5 | x
CC(C)(C)c1ccc(Cn2nnc3c(=O)[nH]c(C4CCN(C(=O)c5ccco5)CC4)nc32)cc1 | 2 | 0 | 94 | 0 | 1 | -4 | 100
Cc1ccccc1OCC(=O)N/N=C/c1ccco1 | -2 | -2 | 99 | 0 | -4 | 2 | x
N=c1n(CC(=O)c2ccc(Br)s2)c2ccccc2n1Cc1ccccc1 | 77* | 1 | 95 | 14* | -1 | -2 | x | MC4R barr ag=13*;MOR-DOR barr ag=18*;Granule exo CP1=45

Source: PubChem BioAssay (several laboratories)
